Measured values from ChEMBL document CHEMBL4609986 (Bioorg Med Chem, 2020).

How the values were obtained:
[1] = molecular target: T1, Dual specificity tyrosine-phosphorylation-regulated kinase 1A (Homo sapiens, UniProt Q13627); test: Inhibition of DYRK1A in human pancreatic islets assessed as induction of pancreatic beta-cells replication measured after 48 hrs by Hoechst 33342 staining based analysis
Method in brief: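 Human islets (85-95% purity) rested 12 h in low-glucose DMEM with 10% FBS and 20 nM exendin-4. Dispersed to single cells and plated on 804G-conditioned-matrix 384-well plates for 48 h. Treated 48 h, then fixed with 4% PFA. Stained with anti-insulin, anti-Ki-67 and 4 μM Hoechst 33342; Ki67+Insulin+/Insulin+ scored by high-content imaging against per-plate cutoffs.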

[2] = Selectivity index, ratio of CC50 for mouse R7T1 cells assessed as reduction in cell viability measured after 48 hrs by Hoechst 33342 staining based analysis to MEC for inhibition of DYRK1A in human pancreatic islets assessed as induction of pancreatic beta-cells replication measured after 48 hrs by Hoechst 33342 staining based analysis
Homo sapiens = species on record: Homo sapiens; test: Selectivity index, ratio of CC50 for human HEK293T cells transfected with DYRK1A co-tranfected with Renilla plasmid, pGL3-NFAT and NFATc1 assessed as reduction in luciferase activity by measuring cell number to EC50 for human DYRK1A transfected in HEK293T cells co-transfected with Renilla plasmid, pGL3-NFAT and NFATc1 assessed as derepression of NFAT-dependent luciferase activity measured after 48 hrs by luciferase assay; assay type: cell-based
Method in brief: (§1)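 HEK293T cells transfected with PEI using DYRK1A, Renilla plasmid, IL-2-based pGL3-NFAT firefly reporter and NFATc1. Next day the same transfected population was split into 96-well plates; 6 h later cells were treated for 48 h (11-point dose curve, n = 4), then lysed. EC50 from firefly/Renilla ratio, 4-parameter agonist fit. CC50 from loss of constitutive Renilla signal, 4-parameter inhibitor fit.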

[3] = Half life in mouse liver microsomes at 1 uM preincubated for 10 mins followed by NADPH addition and measured up to 40 mins by LC-MS/MS analysis; assay type: ADME, Microsome
Method in brief: (§2)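 Human or mouse liver microsomes, each run separately, in 100 mM KxPO4 pH 7.4 with 10 mM MgCl2 and 1 μM test compound. Pre-incubated 10 min at 37 °C, then started with 1 mM NADPH. Quenched in acetonitrile stop solution at 0, 10, 20 and 40 min, centrifuged, diluted and analysed by LC-MS/MS.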

[4] = molecular target: T1, Dual specificity tyrosine-phosphorylation-regulated kinase 1A; test: Inhibition of human DYRK1A transfected in HEK293T cells co-transfected with Renilla plasmid, pGL3-NFAT and NFATc1 assessed as derepression of NFAT-dependent luciferase activity measured after 48 hrs by luciferase assay; assay type: cell-based, HEK-293T; method in brief: as §1
[5] = Apparent permeability in human Caco2 cells measured after 2 hrs by LC-MS/MS analysis; assay type: ADME, cell-based, Caco-2; details: for Papp at 2 h: Caco-2
Method in brief: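 Caco-2 monolayers grown on polycarbonate filter inserts (5 × 10⁵ cells/well seeded) and differentiated 21 ± 4 days. Transport run in HBSS with 25 mM HEPES, pH 7.4, 37 °C; compound added donor side. Receiver sampled over 2 h, donor at 0 and 2 h; LC-MS/MS with internal standard. Papp = (dC_rec/dt)/(A × C0,donor) × 10^6.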

[6] = (§3) Cytotoxicity against human HEK293T cells transfected with DYRK1A co-tranfected with Renilla plasmid, pGL3-NFAT and NFATc1 assessed as reduction in luciferase activity by measuring cell number; assay type: cell-based, HEK-293T; method in brief: as §1
[7] = Half life in human liver microsomes at 1 uM preincubated for 10 mins followed by NADPH addition and measured up to 40 mins by LC-MS/MS analysis; assay type: ADME, Microsome; method in brief: as §2
[8] = Cytotoxicity against mouse R7T1 cells assessed as reduction in cell viability measured after 48 hrs by Hoechst 33342 staining based analysis
Method in brief: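 Mouse R7T1 β-cells cultured in high-glucose DMEM with 10% FBS, doxycycline and pyruvate, plated at 25,000 cells/well. Treated in quadruplicate 6 h later (0.169–10,000 nM) for 48 h. Cells fixed in paraformaldehyde and stained with 4 μM Hoechst 33342; nuclei counted by high-content imaging.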

[9] = molecular target: T1, Dual specificity tyrosine-phosphorylation-regulated kinase 1A; test: Inhibition of wild-type human partial length DYRK1A (H129 to S509 residues) expressed in mammalian expression system assessed as residual activity at 100 nM by Kinomescan method relative to control
Method in brief: (§4)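 Kinase panel of 468 kinases, scored as residual activity at 100 nM or 500 nM test compound.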

[10] = molecular target: T2, Aurora kinase A (Homo sapiens) (UniProt O14965); test: Inhibition of wild-type human partial length AURKA (E122 to K401 residues) expressed in mammalian expression system assessed as residual activity at 100 nM by Kinomescan method relative to control; method in brief: as §4
T2 sequence (whole entry): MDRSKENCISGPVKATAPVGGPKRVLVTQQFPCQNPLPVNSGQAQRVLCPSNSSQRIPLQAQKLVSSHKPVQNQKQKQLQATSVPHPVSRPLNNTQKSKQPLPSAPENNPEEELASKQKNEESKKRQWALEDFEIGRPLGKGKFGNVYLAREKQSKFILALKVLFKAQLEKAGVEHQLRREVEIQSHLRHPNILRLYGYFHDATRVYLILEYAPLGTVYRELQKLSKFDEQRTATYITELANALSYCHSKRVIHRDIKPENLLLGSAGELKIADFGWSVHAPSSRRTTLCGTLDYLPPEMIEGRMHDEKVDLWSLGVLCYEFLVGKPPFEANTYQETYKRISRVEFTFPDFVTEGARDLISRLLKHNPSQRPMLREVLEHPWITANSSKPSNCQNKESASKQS

[11] = molecular target: T3, Tyrosine-protein kinase ABL1 (Homo sapiens, UniProt P00519); test: Inhibition of wild-type human phosphorylated ABL1 (S229 to K512 residues) expressed in mammalian expression system assessed as residual activity at 100 nM by Kinomescan method relative to control; method in brief: as §4
[12] = molecular target: T1, Dual specificity tyrosine-phosphorylation-regulated kinase 1A; test: Binding affinity to wild-type human partial length DYRK1A (H129 to S509 residues) expressed in mammalian expression system by Kinomescan method
Method in brief: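 Kd measured in a KdELECT binding assay using an 11-point, 3-fold dilution series with three DMSO control points.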

HEK-293T = test: as §3; assay type: cell-based; details: hek-293t; method in brief: as §1
[13] = molecular target: Dual specificity mitogen-activated protein kinase kinase 1 (Homo sapiens) (UniProt Q02750); test: Inhibition of wild-type human full length MEK1 (M1 to V393 residues) expressed in mammalian expression system assessed as residual activity at 100 nM by Kinomescan method relative to control; method in brief: as §4
[14] = molecular target: T3, Tyrosine-protein kinase ABL1; test: Inhibition of wild-type human non-phosphorylated ABL1 (S229 to K512 residues) expressed in mammalian expression system assessed as residual activity at 100 nM by Kinomescan method relative to control; method in brief: as §4
[15] = molecular target: Dual specificity mitogen-activated protein kinase kinase 2 (Homo sapiens) (UniProt P36507); test: Inhibition of wild-type human full length MEK2 (M1 to V400 residues) expressed in mammalian expression system assessed as residual activity at 100 nM by Kinomescan method relative to control; method in brief: as §4
Aurora kinase B [16] = molecular target: T4, Aurora kinase B (Homo sapiens, UniProt Q96GD4); test: Inhibition of wild-type human partial length AURKB (D25 to A303 residues) expressed in mammalian expression system assessed as residual activity at 100 nM by Kinomescan method relative to control; method in brief: as §4
[17] = molecular target: Maternal embryonic leucine zipper kinase (Homo sapiens, UniProt Q14680); test: Binding affinity to wild-type human full length MELK (M1 to V651 residues) expressed in bacterial expression system by Kinomescan method
AURKB (Aurora kinase B) [18] = molecular target: T5, AURKB (Aurora kinase B) (Homo sapiens, UniProt Q96GD4); test: Inhibition of AURKB in human HEK293T cells assessed as reduction in cell viability at 40 nM measured after 48 hrs relative to control; assay type: cell-based, HEK-293T
Method in brief: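 Cells were exposed to the Aurora inhibitor at 40 nM, alone or combined with a second DYRK1A inhibitor at 30, 90 or 270 nM, for 48 h. They were then fixed, stained and counted. Cell number is given as a percentage of untreated wells, with n = 4-16 and error bars as standard deviation.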

AURKB (Aurora kinase B) [19] = molecular target: T5, AURKB (Aurora kinase B); test: Inhibition of AURKB in human HEK293T cells assessed as reduction in cell viability at 3 uM measured after 48 hrs relative to control; assay type: cell-based, HEK-293T
Method in brief: (§5)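 HEK293T cells treated 48 h with the compound alone or combined with a second kinase inhibitor at the stated level, then fixed, stained and counted. Cell number expressed as a percentage of untreated wells; n = 4-16.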

AURKB (Aurora kinase B) [20] = molecular target: T5, AURKB (Aurora kinase B); test: Inhibition of AURKB in human HEK293T cells assessed as reduction in cell viability at 10 uM measured after 48 hrs relative to control; assay type: cell-based, HEK-293T; method in brief: as §5
Aurora kinase B [21] = molecular target: T4, Aurora kinase B; test: Inhibition of AURKB in human HEK293T cells assessed as reduction in cell viability at 10 uM measured after 48 hrs; assay type: cell-based; details: hek-293t; method in brief: as §5

Sequence of Maternal embryonic leucine zipper kinase (Q14680 whole entry, the tested form may be a part): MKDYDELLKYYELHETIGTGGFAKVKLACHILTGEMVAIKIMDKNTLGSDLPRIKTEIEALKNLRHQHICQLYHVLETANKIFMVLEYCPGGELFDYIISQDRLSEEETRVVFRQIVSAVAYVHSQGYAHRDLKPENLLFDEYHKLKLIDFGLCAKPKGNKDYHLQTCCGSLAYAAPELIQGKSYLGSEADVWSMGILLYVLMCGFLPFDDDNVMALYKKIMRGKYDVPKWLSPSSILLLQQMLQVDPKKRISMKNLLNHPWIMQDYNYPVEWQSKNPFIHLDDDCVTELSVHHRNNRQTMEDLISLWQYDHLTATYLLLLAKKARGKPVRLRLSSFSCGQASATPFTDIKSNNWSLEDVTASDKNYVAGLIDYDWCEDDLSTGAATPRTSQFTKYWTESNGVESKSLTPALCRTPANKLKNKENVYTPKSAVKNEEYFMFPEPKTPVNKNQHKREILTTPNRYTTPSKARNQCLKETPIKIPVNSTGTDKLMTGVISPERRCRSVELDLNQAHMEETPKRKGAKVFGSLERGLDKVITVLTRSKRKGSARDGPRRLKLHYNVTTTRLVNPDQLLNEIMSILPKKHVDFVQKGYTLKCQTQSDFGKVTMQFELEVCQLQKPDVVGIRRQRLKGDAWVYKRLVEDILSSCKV
T5 sequence (Q96GD4 whole entry): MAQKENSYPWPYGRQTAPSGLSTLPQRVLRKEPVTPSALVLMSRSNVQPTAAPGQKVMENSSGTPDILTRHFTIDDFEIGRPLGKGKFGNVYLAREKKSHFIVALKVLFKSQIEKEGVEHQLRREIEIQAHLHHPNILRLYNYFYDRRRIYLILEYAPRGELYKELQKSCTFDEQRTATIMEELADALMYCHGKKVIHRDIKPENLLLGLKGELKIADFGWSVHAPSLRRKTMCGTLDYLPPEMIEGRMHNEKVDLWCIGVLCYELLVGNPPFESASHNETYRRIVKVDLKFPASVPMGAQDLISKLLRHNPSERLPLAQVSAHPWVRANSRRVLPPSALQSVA
T3 sequence (P00519 whole entry, the tested form may be a part): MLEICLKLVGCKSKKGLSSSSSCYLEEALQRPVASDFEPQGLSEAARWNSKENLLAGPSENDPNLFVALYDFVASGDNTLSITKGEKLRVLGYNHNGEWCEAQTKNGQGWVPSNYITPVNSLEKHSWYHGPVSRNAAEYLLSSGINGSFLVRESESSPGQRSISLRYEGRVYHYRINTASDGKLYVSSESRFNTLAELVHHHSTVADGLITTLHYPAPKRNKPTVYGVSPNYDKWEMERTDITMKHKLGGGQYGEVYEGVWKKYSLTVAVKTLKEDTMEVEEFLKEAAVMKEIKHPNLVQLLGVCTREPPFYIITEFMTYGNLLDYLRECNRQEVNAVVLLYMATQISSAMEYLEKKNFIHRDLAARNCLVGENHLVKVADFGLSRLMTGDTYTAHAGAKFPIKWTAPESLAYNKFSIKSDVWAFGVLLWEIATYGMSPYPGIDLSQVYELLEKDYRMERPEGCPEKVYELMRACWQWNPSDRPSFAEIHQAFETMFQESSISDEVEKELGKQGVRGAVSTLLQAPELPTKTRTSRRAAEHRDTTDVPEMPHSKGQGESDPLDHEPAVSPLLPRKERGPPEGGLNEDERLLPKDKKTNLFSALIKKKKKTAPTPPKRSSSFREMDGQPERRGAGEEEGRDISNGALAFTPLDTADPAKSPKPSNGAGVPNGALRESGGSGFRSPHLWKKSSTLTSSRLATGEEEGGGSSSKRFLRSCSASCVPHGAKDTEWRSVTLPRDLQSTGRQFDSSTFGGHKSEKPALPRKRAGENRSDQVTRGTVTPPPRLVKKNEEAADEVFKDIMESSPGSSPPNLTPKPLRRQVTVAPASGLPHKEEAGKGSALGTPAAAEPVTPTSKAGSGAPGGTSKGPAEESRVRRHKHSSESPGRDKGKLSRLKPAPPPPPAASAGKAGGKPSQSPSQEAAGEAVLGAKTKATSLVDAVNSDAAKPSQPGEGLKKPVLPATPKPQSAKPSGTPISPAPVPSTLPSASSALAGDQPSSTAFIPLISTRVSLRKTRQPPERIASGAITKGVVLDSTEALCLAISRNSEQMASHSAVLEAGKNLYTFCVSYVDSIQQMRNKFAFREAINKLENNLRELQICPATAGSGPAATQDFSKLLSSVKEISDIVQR
T4 sequence (Q96GD4 whole entry, the tested form may be a part): as the sequence (Q96GD4 whole entry) above
Sequence of Dual specificity mitogen-activated protein kinase kinase 2 (Homo sapiens) (P36507 whole entry, the tested form may be a part): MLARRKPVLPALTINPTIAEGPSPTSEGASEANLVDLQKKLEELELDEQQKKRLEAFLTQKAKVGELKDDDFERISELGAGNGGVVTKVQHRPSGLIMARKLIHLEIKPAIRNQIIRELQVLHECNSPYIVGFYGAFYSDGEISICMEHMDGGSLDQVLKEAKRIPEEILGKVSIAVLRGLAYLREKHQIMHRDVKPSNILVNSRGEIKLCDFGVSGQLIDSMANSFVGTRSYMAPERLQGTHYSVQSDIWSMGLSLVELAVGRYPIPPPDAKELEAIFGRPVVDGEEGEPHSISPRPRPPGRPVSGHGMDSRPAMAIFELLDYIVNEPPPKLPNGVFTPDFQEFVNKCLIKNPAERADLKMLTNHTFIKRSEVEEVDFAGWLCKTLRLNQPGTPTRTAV
Sequence of Dual specificity mitogen-activated protein kinase kinase 1 (Homo sapiens) (Q02750 whole entry, the tested form may be a part): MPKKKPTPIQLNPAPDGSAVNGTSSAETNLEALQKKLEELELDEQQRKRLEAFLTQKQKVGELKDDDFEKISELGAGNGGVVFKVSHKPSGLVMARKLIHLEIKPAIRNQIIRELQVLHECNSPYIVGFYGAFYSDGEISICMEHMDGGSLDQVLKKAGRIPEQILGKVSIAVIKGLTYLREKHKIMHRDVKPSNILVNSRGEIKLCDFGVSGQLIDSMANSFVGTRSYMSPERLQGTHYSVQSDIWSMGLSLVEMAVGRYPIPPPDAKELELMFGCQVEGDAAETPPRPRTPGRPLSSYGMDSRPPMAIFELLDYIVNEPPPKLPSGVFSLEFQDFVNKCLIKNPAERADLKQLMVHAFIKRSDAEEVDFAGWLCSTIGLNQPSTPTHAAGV

SMILES | MEC [1] | t1/2 [3] | EC50 [4] | t1/2 [7] | Kd [12] | Selectivity Index [2] | Ratio CC50/EC50 (Homo sapiens) | CC50 [8] | CC50 (HEK-293T) | other results
CCCCNC(=O)c1cnc2ccc(-c3cc(Cl)c(O)c(Cl)c3)nc2c1N[C@H]1CC[C@H](C(=O)N2CCOCC2)CC1 | 63 nM | > 2.65 h | 56 nM | 1.58 h | – | 39 | 38 | 2440 nM | – | Papp ([5]; caco-2, 2 h): 9.1 ×10⁻⁶ cm/s; CC50 [6]: 2120 nM
CCCCNC(=O)c1cnc2ccc(-c3cc(Cl)c(O)c(Cl)c3)nc2c1N[C@H]1CC[C@H](CN(C)C)CC1 | – | – | 3 nM | – | 0.075 nM | – | 17 | – | 51 nM | Kd [17]: 12 nM
CCN(CCO)CCCOc1ccc2c(Nc3cc(CC(=O)Nc4cccc(F)c4)[nH]n3)ncnc2c1 [DEFOSBARASERTIB] | – | – | – | – | – | – | – | – | – | inhibition at 48 h, 0.04 µM (AURKB (Aurora kinase B) [18]): 41%
CCOC(=O)c1cnc2ccc(-c3ccnc(N)c3)nc2c1N[C@H]1CC[C@H](CN2CCOCC2)CC1 | 3.3 nM | 0.25 h | 37 nM | 0.617 h | – | 259 | 79 | 856 nM | – | Papp at 2 h [5]: 2.7 ×10⁻⁶ cm/s; CC50 [6]: 2960 nM
O=C(O)c1ccc(Nc2ncc3c(n2)-c2ccc(Cl)cc2C(c2c(F)cccc2F)=NC3)cc1 [MLN-8054] | – | – | – | – | – | – | – | – | – | inhibition at 48 h, 0.04 µM (AURKB (Aurora kinase B) [18]): 22%
CCOC(=O)c1cnc2ccc(-c3cc(Cl)c(O)c(Cl)c3)nc2c1N[C@H]1CC[C@H](C(=O)N(C)C)CC1 | 31 nM | > 2.65 h | 50 nM | > 2.65 h | 0.6 nM | 91 | 119 | 2810 nM | 5900 nM | Kd [17]: 13 nM; Papp at 2 h [5]: 0.12 ×10⁻⁶ cm/s
O=C(O)[C@]1(Cc2cccc(Nc3nccs3)n2)CC[C@@H](Oc2cccc(Cl)c2F)CC1 [MK-5108] | – | – | – | – | – | – | – | – | – | inhibition at 48 h, 3 µM (AURKB (Aurora kinase B) [19]): 24%
O=C(NC[C@H](O)CO)c1ccncc1Nc1ccc(I)cc1F [PIMASERTIB] | – | – | – | – | – | – | – | – | – | inhibition at 48 h, 10 µM (AURKB (Aurora kinase B) [20]): 10%
Cn1c(=O)c(F)c(Nc2ccc(I)cc2F)c2c(=O)n(C[C@@H](O)CO)cnc21 [TAK-733] | – | – | – | – | – | – | – | – | – | inhibition (INH) (Aurora kinase B [21]): Not Active

Second part, led by results:

MEC [1] | t1/2 [3] | EC50 [4] | t1/2 [7] | Kd [12] | SMILES | Selectivity Index [2] | Ratio CC50/EC50 (Homo sapiens) | CC50 [8] | CC50 (HEK-293T) | other results
5 nM | – | 5 nM | – | 0.12 nM | CC(=O)c1cnc2ccc(-c3cc(Cl)c(O)c(Cl)c3)nc2c1N[C@H]1CC[C@H](CN(C)C)CC1 | – | – | 20 nM | 64 nM | Activity [9]: 0%; Activity [10]: 6.6%; Activity [11]: 0%; Activity [13]: 1.7%; Activity [14]: 0%; Activity [15]: 1.7%; Activity (Aurora kinase B [16]): 0.65%
– | – | 7 nM | – | 0.16 nM | CCOC(=O)c1cnc2ccc(-c3cc(Cl)c(O)c(Cl)c3)nc2c1N[C@H]1CC[C@H](CN(C)C)CC1 | – | 26 | – | 186 nM | Kd [17]: 11 nM
63 nM | > 2.65 h | 43 nM | 0.467 h | – | CCOC(=O)c1cnc2ccc(-c3cc(Cl)c(O)c(Cl)c3)nc2c1N[C@H]1CC[C@H](CC(N)=O)CC1 | 22 | 44 | 1390 nM | – | Papp at 2 h [5]: 0.01 ×10⁻⁶ cm/s; CC50 [6]: 1890 nM
– | – | 8 nM | – | 0.22 nM | CCOC(=O)c1cnc2ccc(-c3cc(Cl)c(O)c(Cl)c3)nc2c1N[C@H]1CC[C@H](CN)CC1 | – | 20 | – | 165 nM | Kd [17]: 9 nM
3.3 nM | 2.15 h | 6 nM | > 2.65 h | – | CCOC(=O)c1cnc2ccc(-c3cc(Cl)c(O)c(Cl)c3)nc2c1NC1CCN(C)CC1 | 117 | 170 | 387 nM | 1020 nM | Papp at 2 h [5]: 4.6 ×10⁻⁶ cm/s
